High-throughput results from PubChem.
EWS-Fli inh – EWS/Fli-driven NR0B1 reporter inhibitors, primary screen, A673 cells, NR0B1 luciferase, luminescence, MLPCN library; 350,000 tested, 0.67% active; viability-normalised; inhibition, % at 12.6 µM;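 active means mean inhibition of at least 50% after viability correction, with every replicate also passing that limit; inconclusive means mean reaches 50% but only one of two replicates passes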;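 further: firefly luciferase signal divided by Alamar Blue viability fluorescence both relative to DMSO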
PGC1a acetyl inh – inhibitors of PGC1a acetylation signal, primary screen, cell-based, U2OS, AlphaScreen, inhibitor mode. inhibition, % at 15.6 µM. 350,000 tested, 0.17% active. AlphaScreen anti-acetyl-lysine; with virally co-expressed GCN5 acetyltransferase. AID 651687, 2012;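 active means every replicate shows inhibition of at least 40%; inconclusive means mean inhibition at least 40% but some replicate below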
Env fusion inh – inhibitors of HIV-1 Env-driven cell-cell fusion, primary screen, HeLa-JRFL effector, CEM21 target cells, luciferase; inhibition, % at 12.3 µM; 360,000 tested, 1.1% active; AID 651610, 2012;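 active means mean replicate inhibition score of at least 50 and every replicate individually at or above 50; inconclusive means only one of the two criteria met; inactive means mean below 50 and not all replicates reaching 50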
FN deposition inh – inhibitors of fibronectin matrix deposition, primary screen, AH1F cells, Alexa488-fibronectin fluorescence, plate reader; AH1F fibroblasts, overnight; inhibition, % at 12.6 µM; 350,000 tested, 0.086% active;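 active means mean inhibition across replicates of 30% or more, regardless of how many single replicates reach that level; inconclusive means mean under 30% yet at least half of replicates reach 30%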
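Schedule: 1 h cell adhesion before compound, then overnight fibronectin incubation; test system: AH1F fibroblast monolayer depositing Alexa488-labelled fibronectin into matrix; quantity: 10000 AH1F cells per well; probe or stimulus: fluorescent fibronectin at 24 nM final; signal: fluorescence, ex 485 nm, em 525 nm; evaluation: percent inhibition as loss of matrix-bound fibronectin fluorescence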
PAX8 reporter – inhibitors of PAX8-driven TPO luciferase reporter, primary screen, RMG-I cells, single concentration; SteadyGlo, 24 h; inhibition, % at 12.6 µM; 360,000 tested, 1.2% active; AID 652154, 2013;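 active means mean replicate inhibition at least 60% with every replicate also reaching 60%; inconclusive means only one of the two criteria is met; inactive means mean below 60% and not all replicates reaching 60%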;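 further: luciferase light reporting Pax8 driven TPO promoter activity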
FGF22 binding – binders of human FGF22 protein, primary screen, FGF22 synaptogenesis inhibitor project, biophysical, thermal shift, single point. Fibroblast growth factor 22 (Homo sapiens), Q9HCT0. recombinant FGF22 thermal shift, SYPRO orange fluorescence; percent of sucrose octasulfate shift, DMSO zero. activity (Tm shift, normalised), % at 9.99 µM. 340,000 tested, 1.5% active. AID 651658, 2012;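 active means mean Tm shift, scaled 0 neutral to 100 positive control, at about 1.3% or above, every replicate too, limit read from the data; inconclusive means no clear call, values can overlap the other calls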
Target sequence (Q9HCT0 whole entry, looked up): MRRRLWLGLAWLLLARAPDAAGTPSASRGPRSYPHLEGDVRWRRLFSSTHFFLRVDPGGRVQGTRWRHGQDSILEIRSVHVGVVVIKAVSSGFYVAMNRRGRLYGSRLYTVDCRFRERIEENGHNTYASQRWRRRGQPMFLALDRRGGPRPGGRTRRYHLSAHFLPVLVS
Hits are given with their value; 0 = inactive; ? = inconclusive; - = no result shown; [ ] = dose if it differs, or a comment. In the library only some 3.1% were active in any assay of this set; here they are far more common.

SMILES	EWS-Fli inh	PGC1a acetyl inh	Env fusion inh	FN deposition inh	PAX8 reporter	FGF22 binding
O=C(Cc1ccccc1)N1CCN=C1SCc1cccc([N+](=O)[O-])c1	0	-	0	0	0	43
O=S(=O)(/C(=C/c1ccc(C(F)(F)F)cc1)c1nc2ccccc2[nH]1)c1ccccc1	-	-	0	65	115	-
C=CCn1c(C)cc(C2=NNC(=Nc3ccc(C)cc3)SC2)c1C	0	0	0	-	0	43.1
CC(=O)Nc1sc2c(c1C(c1ccc(F)cc1)N1CCOCC1)CCCC2 (stereo unspecified)	-	-	90	0	0	-
Cc1ccccc1-c1ccc2c(c1)O[C@H](CN(C)C(=O)Nc1ccc(C(F)(F)F)cc1)[C@H](C)CN([C@H](C)CO)S2(=O)=O	0	0	71.8[16.7 µM]	0	83.0	0
Cc1nc2c(-c3ccccc3)c(C)nn2c(C)c1CCC(=O)NCc1ccco1	0	0	0	0	0	0
CCCCCc1cc(=O)oc2c(C(CCN3CCCC3)c3ccc(N(C)C)cc3)c(OC)cc(OC)c12 (stereo unspecified)	0	-	0	0	0	0
CO[C@@H]1CN(C)C(=O)c2ccc(NC(C)=O)cc2OC[C@@H](C)N(C(=O)Cc2ccccn2)C[C@@H]1C	0	0	0	0	-	0
CCCOc1ccc2[nH]c(C(=O)N/N=C/c3cc(OC)c(OC)c(OC)c3)cc2c1	0	-	0	0	91	0
Clc1ccc(-c2noc(CN(Cc3ccccn3)CC3CCCO3)n2)cc1 (stereo unspecified)	0	0	0	0	0	43
N#Cc1cccnc1Nc1ccc(Cl)cc1	0	-	0	0	0	43
C[C@H]1CCCCO[C@H](CN(C)S(=O)(=O)c2ccc(Cl)cc2)[C@@H](C)CN([C@@H](C)CO)C(=O)c2cc(NS(=O)(=O)c3ccc(Cl)cc3)ccc2O1	0	0	0	0	83	0
Cc1nnc(SCC(=O)Nc2sc3c(c2C(=O)c2ccccc2)CCCC3)s1	-	0	57.4	0	0	-
CCN(CC)C1=CC(=[N+]2CCCC2)CC(C)(C)C1	-	-	?	0	0	-
C[C@@H]1CN([C@H](C)CO)C(=O)c2cc(NS(=O)(=O)c3ccc(Cl)cc3)ccc2O[C@@H]1CN(C)C(=O)Nc1ccccc1	0	0	0	-	0	0
CC(=O)Oc1ccc(OC(C)=O)c(SCCCCCCl)c1	54	-	0	0	0	0
O=C(COC(=O)c1ccccc1C(=O)c1ccc(Cl)c([N+](=O)[O-])c1)NC1CC1	63	0	0	0	0	0
COc1ccccc1C(=O)Nc1ccc2c(c1)C(=O)N(C)C[C@H](OC)[C@H](C)CN(CC1CC1)[C@H](C)CO2	0	0	0	0	0	-
CCn1c(O)c(N=NC(=O)CNC(=O)Cc2ccccc2)c2ccccc21	0	0	0	0	0	0
CC(C)(C)c1[nH]nc2c1C(c1ccco1)C(C#N)=C(N)O2 (stereo unspecified)	0	-	0	0	0	44
C[C@@H]1CCCCO[C@@H](CN(C)S(=O)(=O)c2ccc(Cl)cc2)[C@@H](C)CN([C@@H](C)CO)C(=O)c2cc(NS(=O)(=O)c3ccccc3)ccc2O1	-	0	-	0	0	0
C[C@H](O)C#Cc1cnc2c(c1)C(=O)N([C@@H](C)CO)C[C@H](C)[C@@H](CN(C)Cc1ccccn1)O2	0	0	0	-	-	0
COc1ccc(C#Cc2cnc3c(c2)C(=O)N([C@H](C)CO)C[C@@H](C)[C@@H](CN(C)C(C)=O)O3)cc1	0	0	0	0	-	0
C[C@@H]1CCCCO[C@H](CN(C)Cc2ccncc2)[C@H](C)CN([C@@H](C)CO)C(=O)c2cc(NC(=O)Nc3cccc4ccccc34)ccc2O1	0	0	0	-	-	0
O=C(CCNC(=O)c1ccccc1)Nc1ccc(F)c(Cl)c1	0	-	0	0	0	44
COc1ccc(CC(=O)NNC(=O)CCc2ccccc2)cc1OC	0	-	0	0	0	43
C[C@H](CO)N1C[C@H](C)[C@@H](CN(C)Cc2ccccc2)Oc2ncc(-c3cccnc3)cc2C1=O	0	0	0	0	-	-
O=C(C[C@@H]1C/C=C/CC[C@H](Cc2ccc(F)cc2)C(=O)OC[C@@H](Cc2ccccc2)NC1=O)N[C@H](CO)Cc1ccccc1	?	0	0	0	102.5	0
Cc1nc(C2COc3ccccc3O2)sc1C(=O)O (stereo unspecified)	0	-	0	0	0	0
N#C[C@@H]1[C@@H](c2ccc(-c3ccccc3F)cc2)[C@@H](CO)N1C(=O)C1CCC1	0	0	0	0	81.5	0
